Screening results from PubChem.
C8 TRAIL sens – caspase-8 TRAIL sensitization. NB7+C8 cells + TRAIL, ATPlite viability luminescence. inhibition (viability loss, TRAIL sensitization), % at 10 µM. 360,000 compounds, 1% hits. AID 624354;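 active = compounds causing at least 50% loss of cell viability in the single-dose screen, relative to plate controls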
HSP90 refold inh – inhibitors of HSP90 luciferase refolding in rabbit reticulocyte lysate; luciferase refolding luminescence, 3 h; inhibition, % at 5.6 µM; 290,000 compounds, 0.91% hits; AID 1789;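 active = inhibition above the screen-wide mean plus 3 SD, computed separately per campaign, cut at about 16% in these data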;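 also: 0% = DMSO wells and 100% = 60 µM geldanamycin wells; inhibitors lower the luminescence because luciferase stays unfolded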
PPC-1+TRAIL kill – PPC-1 cancer cell killing with TRAIL present | PPC-1 cells + TRAIL, ATPLite viability luminescence | cell killing (% activity), % at 4 µM or 5 µM | 220,000 compounds, 0.41% hits | AID 1443;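 active = cell killing above 50% in the first pass at 4 µM, then a duplicate retest at 5 µM averaging 50% or more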;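 also: plate controls were cells with TRAIL plus DMSO for no effect and medium-only wells lacking cells for full effect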
FLuc act counter – firefly luciferase counter-screen for stimulation assays | ATPlite luciferase biochemical, luminescence, 10 min; 0 = ATP-free wells, 1 = DMSO control | AID 1027 | 200,000 tested, under 10 active | activation factor at 10 µM | P08659;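 active = luciferase activation factor, scaled between plate controls, of at least 2 with compound at 10 µM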
Target sequence (P08659 whole entry, looked up): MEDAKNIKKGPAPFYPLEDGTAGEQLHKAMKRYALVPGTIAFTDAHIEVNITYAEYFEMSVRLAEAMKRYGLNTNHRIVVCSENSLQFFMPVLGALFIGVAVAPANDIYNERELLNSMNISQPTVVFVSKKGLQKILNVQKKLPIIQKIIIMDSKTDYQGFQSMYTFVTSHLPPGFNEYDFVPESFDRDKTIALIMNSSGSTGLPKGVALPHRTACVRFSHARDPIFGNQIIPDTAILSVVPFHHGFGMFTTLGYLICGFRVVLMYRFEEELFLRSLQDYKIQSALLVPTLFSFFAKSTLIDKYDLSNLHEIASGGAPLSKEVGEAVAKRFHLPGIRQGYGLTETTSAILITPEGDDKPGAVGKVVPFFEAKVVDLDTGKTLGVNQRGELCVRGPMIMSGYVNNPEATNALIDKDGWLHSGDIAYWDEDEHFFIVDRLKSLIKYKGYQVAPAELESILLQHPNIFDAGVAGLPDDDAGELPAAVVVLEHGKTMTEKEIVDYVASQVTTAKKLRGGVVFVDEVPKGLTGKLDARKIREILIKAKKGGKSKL
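System: cell-free luciferase reagent; medium: PBS as buffer for the ATP substrate; doses: test compounds dosed from 2 mM stocks in 100% DMSO; incubation: 10 min, room temperature; measured by: luminescence from luciferase reaction; read-out: luciferase activation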
STAT3 blocker – reduces IL-6 driven STAT3 reporter signal; U3A cells, IL-6 STAT3-luciferase reporter, luminescence; host cell line lacks STAT1; inhibition, % at 5.5 µM; 190,000 compounds, 0.89% hits; AID 862;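 active = inhibition above the mean inhibition across all screened compounds plus 3 SD, cut at about 44% in these data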;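 also: 0% = DMSO only wells and 100% = 100 µM nifuroxazide control wells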
FLuc inh counter – Photinus pyralis luciferase inhibition counter-screen. ATPLite firefly luciferase biochemical luminescence, 10 min. inhibition, % at 10 µM. 200,000 compounds, 1.5% hits. AID 1006;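 active = inhibition above about 50% when tested at 10 µM, limit read from the data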
The depositor's hits bear a star. In the library only some 2.2% were active in any assay of this set; here they are far more common.

How did C[C@H](CO)N1C[C@H](C)[C@@H](CN(C)C(=O)Oc2ccccc2)OCc2cnnn2CCCC1=O do in these assays?
C8 TRAIL sens: -7.0

Results for COc1ccc(N=Nc2c(O)[nH]c(=S)[nH]c2=O)cc1 ?
C8 TRAIL sens: 19.6; HSP90 refold inh: -1.1; PPC-1+TRAIL kill: 11.2; FLuc act counter: 0.4; STAT3 blocker: 25.8; FLuc inh counter: 59.0*

How did CCOC(=O)[C@]12Cc3cc4ccccc4cc3[C@H]1N(Cc1ccccc1)C(=O)c1cc(OC)ccc12 do in these assays?
C8 TRAIL sens: 64.2*

What do the screens show for `CCOC(=O)[C@]12Cc3cc(Cl)ccc3[C@H]1N(Cc1ccccc1)C(=O)c1cc(OC)ccc12`?
C8 TRAIL sens: 88.6*

Results for O=c1[nH]c2ccccc2n1C1CCN(C(c2cccc3ccccc23)c2nnnn2Cc2ccccc2)CC1 (stereo not given) ?
C8 TRAIL sens: 33.9

How did CCOC(=O)[C@]12Cc3c(cc(OC)c(OC)c3OC)[C@H]1N(C(C)C)C(=O)c1cc(OC)ccc12 do in these assays?
C8 TRAIL sens: 46.3

How did CCOC(=O)[C@]12Cc3cc(OC)c(OC)cc3[C@H]1N(Cc1ccccc1)C(=O)c1ccccc12 do in these assays?
C8 TRAIL sens: 2.2

How did COc1cccc2c1C(=O)c1c(O)c3c(c(O)c1C2=O)CC(O)(C(C)=NO)CC3OC1CC(N)C(O)C(C)O1 (stereo not given) do in these assays?
C8 TRAIL sens: 53.4*

Results for CCOC(=O)[C@]12Cc3cc(OC)ccc3[C@H]1N(C(C)C)C(=O)c1cc(OC)ccc12 ?
C8 TRAIL sens: 54.6*

How did CC(=O)OCC12CC(OC(=O)CC(C)C)C(C)=CC1OC1C(O)C(OC(C)=O)C2(C)C12CO2 (stereo not given) do in these assays?
C8 TRAIL sens: 56.5*

Results for O=C(Cn1cnc2ccccc2c1=O)NCC(=O)N1CCC2(CC1)OCCO2 ?
C8 TRAIL sens: -9.1; HSP90 refold inh: 0.2; PPC-1+TRAIL kill: -1.1; FLuc act counter: 1.1; STAT3 blocker: 8.7; FLuc inh counter: -5.3

What do the screens show for `CCOC(=O)[C@]12Cc3cc(Cl)ccc3[C@H]1N(CC(=O)OC)C(=O)c1ccccc12`?
C8 TRAIL sens: 58.1*

What do the screens show for `O=C1NCN(c2ccccc2)C12CCN(C(c1nnnn1-c1ccc3c(c1)OCCO3)C1CC1)CC2` (stereo not given)?
C8 TRAIL sens: -7.5

What do the screens show for `CCOc1ccc(-c2c(C)n(-c3ccc(OCC)cc3)c3[n+]2CCCCC3)cc1`?
C8 TRAIL sens: 51.7*; HSP90 refold inh: 7.5; PPC-1+TRAIL kill: 48.0

What do the screens show for `CCCCCN1C(=O)c2cc(OC)ccc2[C@@]2(C(=O)OCC)Cc3cc(Cl)ccc3[C@@H]12`?
C8 TRAIL sens: 84.7*

How did N#CC1c2ccccc2-n2nncc2CN1C(=O)c1ccccc1F (stereo not given) do in these assays?
C8 TRAIL sens: -3.9

How did NS(=O)(=O)c1ccc(N=Nc2c(O)[nH]c(=S)[nH]c2=O)cc1 do in these assays?
C8 TRAIL sens: -2.5; HSP90 refold inh: 2.5; PPC-1+TRAIL kill: 13.2

Results for CCOC(=O)[C@]12Cc3cc(OC)ccc3[C@H]1N(C)C(=O)c1ccccc12 ?
C8 TRAIL sens: 14.1

How did CCOC(=O)[C@]12Cc3cc(OC)ccc3[C@H]1N(C1CCCCC1)C(=O)c1ccccc12 do in these assays?
C8 TRAIL sens: 84.9*

What do the screens show for `Cc1cc(C=C2C(=O)NC(=O)NC2=O)c(C)n1-c1ccc2c(c1)OCO2`?
C8 TRAIL sens: 0.9; HSP90 refold inh: 1.6; PPC-1+TRAIL kill: 3.2; FLuc act counter: 0.4; STAT3 blocker: -7.2; FLuc inh counter: 56.5*

Results for CNC(=O)Oc1cccc(-c2cn3cc(OC(=O)NC)ccc3n2)c1 ?
C8 TRAIL sens: 14.8; HSP90 refold inh: 4.2; PPC-1+TRAIL kill: -7.8; FLuc act counter: 0.3; STAT3 blocker: 7.0; FLuc inh counter: 73.2*

What do the screens show for `CCC1C(c2cc(OC)c(OC)c(OC)c2)c2cc3c(cc2OC1N1CCCC1)OCO3` (stereo not given)?
C8 TRAIL sens: 27.7

What do the screens show for `S=P(NCCNP(=S)(N1CC1)N1CC1)(N1CC1)N1CC1`?
C8 TRAIL sens: -2.7
